Experimental data reported in ChEMBL document CHEMBL1667736, “Tirucallane triterpenoids from Cornus walteri” (J Nat Prod, 2011).

Columns and labels:
Type in all cases: functional, cell-based
SK-OV-3 = assay: Cytotoxicity against human SKOV3 cells by SRB assay
How it was run: (§1)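 Sulforhodamine B (SRB) cytotoxicity assay on cultured human cancer lines: A549 (non-small cell lung adenocarcinoma), SK-OV-3 (ovarian), SK-MEL-2 (skin melanoma), XF498 (CNS). Assays were run at the Korea Research Institute of Chemical Technology. Etoposide served as positive control. Potency is expressed as IC50 in µM.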

XF498 = assay: Cytotoxicity against human XF498 cells by SRB assay; how it was run: as §1
SK-MEL-2 = assay: Cytotoxicity against human SK-MEL-2 cells by SRB assay; how it was run: as §1
A549 = assay: Cytotoxicity against human A549 cells by SRB assay; how it was run: as §1

SMILES | IC50 (SK-OV-3) | IC50 (XF498) | IC50 (SK-MEL-2) | IC50 (A549)
COC(C)(C)/C=C/C[C@H](C)[C@@H]1CC[C@]2(C)C3=CCC4C(C)(C)C(=O)CC[C@]4(C)[C@H]3CC[C@@]12C (stereo partly drawn) [(-)-LEUCOPHYLLONE] | 18 µM | 18.2 µM | 21.2 µM | 24.9 µM
COC(C)(C)/C=C/C[C@H](C)[C@@H]1CC[C@]2(C)C3=CCC4C(C)(C)[C@@H](O)CC[C@]4(C)[C@H]3CC[C@@]12C (stereo not given in full) [CORNUSALTERIN A] | 12.5 µM | 17.4 µM | 12.1 µM | 22.2 µM
COC(C)(C)/C=C/C[C@H](C)[C@@H]1CC[C@]2(C)[C@@H]3CCC4C(C)(C)C(=O)CC[C@]4(C)[C@H]3CC[C@@]12C (stereo not given in full) [CORNUSALTERIN B] | 19.2 µM | 28.7 µM | 18 µM | 28.8 µM
COC(C)(C)/C=C/C[C@H](C)[C@@H]1CC[C@]2(C)[C@@H]3CCC4C(C)(C)[C@@H](O)CC[C@]4(C)[C@H]3CC[C@@]12C (stereo not given in full) [CORNUSALTERIN C] | 16.5 µM | 17.6 µM | 11.9 µM | 23.6 µM
C=C(C)/C=C/C[C@H](C)[C@@H]1CC[C@]2(C)C3=CCC4C(C)(C)C(=O)CC[C@]4(C)[C@H]3CC[C@@]12C (stereo not given in full) [CORNUSALTERIN D] | 14.5 µM | 17.8 µM | 12.7 µM | 26.9 µM
CC(C)CCC[C@H](C)[C@@H]1CC[C@]2(C)C3=CCC4C(C)(C)C(=O)C=C[C@]4(C)[C@H]3CC[C@@]12C (stereo not given in full) [CORNUSALTERIN E] | 14.1 µM | 13.1 µM | 12.5 µM | 18.4 µM
CC(C)CCC[C@H](C)[C@@H]1CC[C@]2(C)C3=CCC4C(C)(C)C=CC(=O)[C@]4(C)[C@H]3CC[C@@]12C (stereo not given in full) [CORNUSALTERIN F] | 27.3 µM | 24.6 µM | 21.4 µM | 27 µM
CO[C@@H](C=C(C)C)C[C@H](C)[C@@H]1CC[C@]2(C)C3=CCC4C(C)(C)C(=O)CC[C@]4(C)[C@H]3CC[C@@]12C (stereo not given in full) [CORNUSALTERIN G] | 26.9 µM | 20.5 µM | 18 µM | 29.9 µM
CO[C@H](C=C(C)C)C[C@H](C)[C@@H]1CC[C@]2(C)C3=CCC4C(C)(C)C(=O)CC[C@]4(C)[C@H]3CC[C@@]12C (stereo not given in full) [CORNUSALTERIN H] | 21.4 µM | 18.6 µM | 17.7 µM | 28.5 µM
CO[C@H](C=C(C)C)C[C@H](C)[C@@H]1CC[C@]2(C)C3=CCC4C(C)(C)C(=O)CC[C@]4(C)C3=CC[C@@]12C (stereo not given in full) [CORNUSALTERIN I] | 13.5 µM | 12.3 µM | 10.4 µM | 17.6 µM
CO[C@@H](C=C(C)C)C[C@H](C)[C@@H]1CC[C@]2(C)C3=CCC4C(C)(C)[C@@H](O)CC[C@]4(C)[C@H]3CC[C@@]12C (stereo not given in full) [CORNUSALTERIN J] | 17.8 µM | 18.2 µM | 12.3 µM | 25.4 µM
CC(C)CCC[C@H](C)[C@@H]1CC[C@]2(C)[C@@H]3CC=C4C(C)(C)C(=O)C[C@@H](O)[C@]4(C)[C@H]3CC[C@@]12C [CORNUSALTERIN K] | 12.8 µM | 12 µM | 12.4 µM | 11.7 µM
CC(C)=C[C@@H]1C[C@@H]([C@@H]2CC[C@]3(C)C4=CCC5C(C)(C)C(=O)CC[C@]5(C)[C@H]4CC[C@@]23C)CO1 (stereo not given in full) [CORNUSALTERIN L] | 3.82 µM | 5.81 µM | 4.73 µM | 4.29 µM
CC(C)=C[C@H]1C[C@@H]([C@@H]2CC[C@]3(C)C4=CCC5C(C)(C)C(=O)CC[C@]5(C)[C@H]4CC[C@@]23C)CO1 (stereo not given in full) [DEOXYFLINDISSONE] | 3.64 µM | 5.1 µM | 6.07 µM | 4.02 µM
COc1cc([C@@H]2c3cc4c(cc3[C@@H](O[C@@H]3O[C@@H]5CO[C@@H](C)O[C@H]5[C@H](O)[C@H]3O)[C@H]3COC(=O)[C@H]23)OCO4)cc(OC)c1O [ETOPOSIDE] | 1.81 µM | 1.72 µM | 1.17 µM | 1.85 µM
